# Bioassay records: PubChem, several laboratories
# This is a sample that favours compounds with a hit; in the whole collection about 5.5% have one here.
# Yeast lifespan up = extends the lifespan of yeast. inhibition of the nicotinamide effect, % at 10 µM. S. cerevisiae growth with nicotinamide, OD615; deaD strain in restrictive glucose medium. 0.68% of 130,000 active. AID 775;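 active means inhibition above a set limit, placed 3 SD over the median of all compounds, cut at about 26% in these data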;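 further: 0% = nicotinamide-treated wells and 100% = cells grown without nicotinamide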
#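 Test system: DeaD-strain S. cerevisiae / Buffer or medium: restrictive glucose medium / Also added: nicotinamide 1.5 mM / Doses: one concentration, 10 µM, DMSO 0.25% / Schedule: 48 h at 30 °C / Signal: OD615 measurement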
# Yeast growth inh = yeast BB579 growth reduction in restrictive medium; inhibition, % at 10 µM; S. cerevisiae BB579 growth, OD615, 48 h; AID 804; 0.51% of 140,000 active;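 active means inhibition above a set limit, 3 SD over the mean compound inhibition, cut at about 44% in these data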
#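 Assay system – yeast BB579 (DeaD) · Dosing – single compound dose of 10 µM, 0.25% DMSO final · Detection – OD615 turbidity measurement · Buffer or medium – CSMM-D restrictive synthetic medium containing dextrose (glucose) · Benchmarks – positive control amphotericin B 10 µg/mL · Incubation – 48 h exposure, 30 °C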
# KCC2 mod = modulators of human KCC2 chloride dependent transport | Q9H2X9 | KCC2 cells, thallium flux FluoZin-2 fluorescence | B-score of Tl+ flux slope (higher = more flux/activation; lower = inhibition) at 10 µM | 2.2% of 190,000 active;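 active means thallium flux slope and its plate-corrected score both differing from the plate sample mean at a set confidence after two filtering rounds, in either direction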;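 further: slope of fluorescence scaled to starting intensity during 10 to 20 s after thallium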
# Target sequence (Q9H2X9 whole entry, looked up): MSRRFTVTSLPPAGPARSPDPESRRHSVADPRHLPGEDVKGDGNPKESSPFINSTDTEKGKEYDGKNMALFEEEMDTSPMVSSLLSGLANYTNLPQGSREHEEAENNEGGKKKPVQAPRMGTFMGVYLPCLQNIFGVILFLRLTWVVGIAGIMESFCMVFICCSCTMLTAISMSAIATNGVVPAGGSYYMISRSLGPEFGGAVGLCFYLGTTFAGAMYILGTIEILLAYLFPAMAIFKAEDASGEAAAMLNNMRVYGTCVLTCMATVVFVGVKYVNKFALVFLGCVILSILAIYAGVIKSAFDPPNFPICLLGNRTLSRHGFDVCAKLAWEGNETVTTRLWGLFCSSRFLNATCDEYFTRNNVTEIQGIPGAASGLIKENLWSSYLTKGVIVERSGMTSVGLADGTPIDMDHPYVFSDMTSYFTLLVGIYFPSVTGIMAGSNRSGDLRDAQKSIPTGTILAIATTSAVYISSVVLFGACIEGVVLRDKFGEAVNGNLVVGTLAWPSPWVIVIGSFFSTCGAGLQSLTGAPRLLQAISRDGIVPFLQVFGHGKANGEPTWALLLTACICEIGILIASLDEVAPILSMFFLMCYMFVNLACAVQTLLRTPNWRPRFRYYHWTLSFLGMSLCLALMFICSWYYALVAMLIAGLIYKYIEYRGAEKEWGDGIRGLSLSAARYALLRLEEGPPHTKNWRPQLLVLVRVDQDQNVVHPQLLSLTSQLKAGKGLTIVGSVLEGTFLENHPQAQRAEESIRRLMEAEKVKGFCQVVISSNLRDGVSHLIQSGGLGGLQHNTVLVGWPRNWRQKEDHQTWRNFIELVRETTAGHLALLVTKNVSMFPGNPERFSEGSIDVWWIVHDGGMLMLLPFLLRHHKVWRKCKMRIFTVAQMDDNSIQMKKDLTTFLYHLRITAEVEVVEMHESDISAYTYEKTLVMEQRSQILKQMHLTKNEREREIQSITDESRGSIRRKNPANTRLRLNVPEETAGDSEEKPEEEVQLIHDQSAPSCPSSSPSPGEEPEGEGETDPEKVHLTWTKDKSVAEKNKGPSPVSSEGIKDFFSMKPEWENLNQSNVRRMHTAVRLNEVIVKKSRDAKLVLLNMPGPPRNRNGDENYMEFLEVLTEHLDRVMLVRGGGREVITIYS
# WT yeast gro inh = growth inhibition of WT yeast, mitochondrial fusion screen. mitochondrial fusion phenotypic screen, WT strain. inhibition, % at 10 µM. 2.1% of 190,000 active. AID 1362; in the data active means inhibition above about 58%; tested in S. cerevisiae
# RAM network inh = blocks the yeast RAM network | 1.8% of 190,000 active | S. cerevisiae dse1pr::URA3 reporter, 5-FOA growth OD615, 2 d; analog-sensitive cbk1-as2 kinase mutant strain | inhibition, % at 50 µM;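 active means inhibition above a set limit, 3 SD over mean compound inhibition, cut at about 8.4% in these data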;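 further: 0% = DMSO-only wells with no growth and 100% = 10 µM 1-NA-PP1 full growth; inhibition rescues growth on 5-FOA so higher OD means more RAM inhibition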
# KCC2 secondary = confirmation of human KCC2 transport modulators. 15% of 3,700 active. HEK293-KCC2, thallium flux, FluoZin2 fluorescence; hits give high values. AID 1713. normalised thallium flux (F/F0 slope) at 10 µM. shares compounds with KCC2 mod;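 active means thallium flux slope above the same plate's solvent-only control mean plus 3 SD; inconclusive means the two replicate wells disagree; inactive means no significant difference from solvent-only control wells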
# KCC2 bumet counter = thallium flux despite bumetanide block in KCC2 cells, secondary assay 3. HEK293-KCC2 + bumetanide/ouabain, thallium flux FluoZin2; hits give high values. normalized thallium flux at 10 µM. AID 1714. shares compounds with KCC2 mod. 49% of 3,700 active;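 active means thallium entry rate above the same plate's blocked-transporter control wells by more than 3 SD; inconclusive means the two repeat wells disagree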;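 further: raw slope of fluorescence over initial fluorescence between 10 and 20 s after thallium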
# KCC2 secondary2 = confirmation of human KCC2 transport modulators | shares compounds with KCC2 mod | HEK293-KCC2, thallium flux FluoZin2 fluorescence; actives lie on both sides; F/F0 rise rate, 10–20 s post-thallium | normalized thallium flux at 10 µM | 23% of 3,700 active | AID 1715;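 active means thallium flux slope more than 3 SD above or below the plate's solvent-only control mean, mostly below; inconclusive means the two repeat wells disagreed; inactive means no significant shift from solvent-only controls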;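 further: raw slope with 0.1% DMSO as baseline and bumetanide as block control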
# HEK293 Tl flux = counter-screen for KCC2 modulators: effect in parental HEK293 cells; shares compounds with KCC2 mod; thallium flux FluoZin2, ouabain; baseline-ratio fluorescence slope, 10–20 s after thallium; thallium flux rate (normalised fluorescence) at 10 µM; 46% of 3,700 active;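 active means thallium flux rate significantly above the same plate's solvent-only control wells, beyond their mean plus 3 SD; inconclusive means the two replicate wells gave conflicting results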
# KCC2 retest ouab = KCC2 (human) modulation, ouabain retest; shares compounds with KCC2 mod; HEK293-KCC2, thallium flux FluoZin2 fluorescence; bidirectional: low = inhibitor, high = activator; raw Tl+ flux slope (below DMSO = inhibition, above = activation) at 10 µM; 48% of 3,700 active; AID 1717;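 active means thallium flux slope beyond 3 SD from same-plate DMSO control mean in most replicates, usually higher, sometimes lower; inconclusive means repeat tests gave conflicting results; inactive means no significant difference from controls in most replicates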;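 further: slope of initial-normalized fluorescence between seconds 10 and 20 after thallium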
# HEK counter2 = acts in parental HEK cells, second KCC2 counter-screen. shares compounds with KCC2 mod. HEK293 parental, thallium flux FluoZin-2 fluorescence slope. thallium flux slope at 10 µM. 33% of 3,700 active. AID 1718;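 active means thallium flux slope above the same plate's solvent-control mean plus 3 SD in both duplicate wells; inconclusive means duplicate wells that disagreed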;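 further: run without ouabain in cells lacking the KCC2 cotransporter; slope of fluorescence scaled to its starting value between 10 and 20 s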
# Numbers without * were called inactive; ? = inconclusive; . = no result given.
SMILES,Yeast lifespan up,Yeast growth inh,KCC2 mod,WT yeast gro inh,RAM network inh,KCC2 secondary,KCC2 bumet counter,KCC2 secondary2,HEK293 Tl flux,KCC2 retest ouab,HEK counter2
CCc1cc2ccc(OC)cc2nc1SCC(=O)NNC(=O)c1ccco1,.,.,17*,3,8,0.0081,0.018*,0.034,0.028*,0.025*,0.014*
CCn1c(O)c(N=N)c2ccccc21,.,.,0.29,-9,-1,.,.,.,.,.,.
COc1ccccc1OCCC(=O)OCC(=O)Nc1cc(S(=O)(=O)N2CCOCC2)ccc1Cl,.,.,-0.76,11,1,.,.,.,.,.,.
O=C(OC(C(=O)NC1CCCC1)c1cccnc1)C1=Cc2ccccc2OC1 (stereo not drawn),-10,-42,-3.2*,14,2,0.0084,?,0.033,0.0077,0.018,0.011
O=C(Nc1cccc([N+](=O)[O-])c1)Nc1cccs1,.,.,-1.4,1,0,.,.,.,.,.,.
CC(C)CC(c1nnnn1Cc1ccc(F)cc1)N1CCC(C(N)=O)CC1 (stereo not drawn),.,.,1.2,-9,2,.,.,.,.,.,.
CC(C)Cn1c(-c2ccc(C#N)cc2)nc2c1c(=O)[nH]c(=O)n2CC(C)C,-2,-5,.,0,3,0.01,0.0047,0.032,0.0075,0.019,0.01
O=C(Nc1ccc(O)c(C(=O)O)c1)Oc1ccccc1,.,.,0.21,.,.,.,.,.,.,.,.
CCC1CCCCN1C(=O)CSc1nnc(CNC(=O)c2cc(OC)c(OC)c(OC)c2)o1 (stereo not drawn),-12,-24,6.7*,19,-1,0.0076,0.0046,0.032,0.0079,0.02,0.011
Cc1ccc(C)c(/C=N/NC(=S)NCCc2ccccc2)c1,-2,-37,0.21,12,6,.,.,.,.,.,.
C=C(C)Cn1c(SCC(=O)N/N=C/c2cccc(O)c2)nc2ccccc2c1=O,-6,-19,-0.82,-13,0,.,.,.,.,.,.
COc1ccc2nc(NC(=S)NC(=O)c3ccco3)sc2c1,.,.,80*,-6,0,0.03*,0.14*,0.03*,0.075*,0.097*,0.039*
O=c1c2cc(Cl)ccc2nc(-c2ccccc2)n1O,.,.,50*,2,0,0.032*,0.073*,0.033,0.034*,0.052*,0.018*
C=CCN(CC=C)C(=S)NC(=O)/C=C/c1ccccc1,0,-29,8.9*,23,1,0.0055,0.023*,0.036,0.02*,0.029*,0.02*
COCCn1c(=S)[nH]c2ccc(N(C)C)cc2c1=O,-16,-13,3.2*,8,1,0.0066,0.0083*,0.029,0.0095*,0.019,0.012*
Cn1cc(SCC(=O)N2CCN(c3ccccc3)CC2)c2ccccc21,-2,-80,-5.2*,-3,2,0.0063,0.005,0.023*,0.0069,0.014*,0.0095
O=C1c2ccccc2CCC12N=NCC2c1ccc(Cl)cc1 (stereo not drawn),-14,-33,0.17,6,2,.,.,.,.,.,.
O=C(COC(=O)C1(c2ccc(F)cc2)CCCC1)N1CCc2ccccc21,6,-6,0.61,3,1,.,.,.,.,.,.
CN(C)c1ccc(NC(=O)c2sc(SCC(=O)Nc3nccs3)nc2N)cc1,-1,-46,14*,19,4,0.0061,0.013*,0.034,0.012*,?,0.014*
Cc1ccc(S(=O)(=O)N(CC(=O)NCCSCc2ccco2)c2ccc(F)cc2)cc1,.,.,-4.3*,24,5,0.0059,0.0051,0.028,0.006,0.016*,0.0097
CCCCCc1n[nH]c2c1CCCC2,.,.,0.015,.,.,.,.,.,.,.,.
COC(=O)c1ccccc1NC(=S)NC(NC(=O)COc1ccccc1)C(Cl)(Cl)Cl (stereo not drawn),-12,-20,.,14,3,0.0078,?,0.031,?,0.025*,0.011
O=[N+]([O-])c1cc(S(=O)(=O)N2CCCC2)ccc1N/N=C1/CCCc2ccccc21,-1,-34,-4*,-1,4,0.0061,0.0049,0.032,0.0081,0.019,?
O=C(Nc1cccc(Oc2ccc3c(c2)C(=O)NC3=O)c1)c1cccs1,-3,-33,-0.55,-16,2,.,.,.,.,.,.
CCCc1nnc(NC(=O)CCC(=O)N2CCN(C3c4ccccc4-c4ccccc43)CC2)s1,-1,-6,1.3,4,6,.,.,.,.,.,.
SMILES,Yeast lifespan up,Yeast growth inh,KCC2 mod,WT yeast gro inh,RAM network inh,KCC2 secondary,KCC2 bumet counter,KCC2 secondary2,HEK293 Tl flux,KCC2 retest ouab,HEK counter2
COC(C[C@H]1O[C@H]1C(=O)COCc1ccccc1)OC,.,.,0.58,.,.,.,.,.,.,.,.
O=C(c1ccco1)N(CC1CCCO1)c1nc(-c2ccccc2)cs1 (stereo not drawn),-9,-44,-1.8,18,7,.,.,.,.,.,.
CN(C)S(=O)(=O)N(CC(=O)N1CCC(Cc2ccccc2)CC1)c1ccccc1,.,.,-3.4,-10,1,.,.,.,.,.,.
COc1cc(/C=C/c2noc(-c3ccccc3O)n2)ccc1OC(C)=O,.,.,-5.5*,.,.,0.0087,0.0069,0.03,0.0069,0.021,0.0088
O=C(COC(=O)CCCSc1nc2ccccc2[nH]1)NC(=O)NC1CCCC1,-3,-45,-0.9,-5,-1,0.0092,0.0053,0.033,?,0.02,0.01
CCCc1nnc2c(N(C)S(=O)(=O)c3ccc(C)cc3)nc3ccccc3n12,4,-48,-0.12,-14,5,.,.,.,.,.,.
COc1ccc(-c2csc(NC(=O)CN3C(=O)CCC3=O)n2)cc1,.,.,0.046,-18,3,.,.,.,.,.,.
Cc1cc(C(=O)COC(=O)c2nccnc2N)c(C)n1C,.,.,1.1,9,3,.,.,.,.,.,.
CCOc1ccc2[nH]c(=O)c(CN(Cc3ccco3)Cc3nnnn3Cc3ccccc3)cc2c1,-24,-26,.,-2,3,.,.,.,.,.,.
Cc1cc(C)c(NC(=O)NC(=O)c2cccc(F)c2)c(C)n1,-1,-7,-4.1*,10,1,0.011,0.006,0.032,0.008,0.019,?
CC(C)Sc1nnc([C@H](Cc2c[nH]c3ccccc23)NC(=O)OC(C)(C)C)o1,-14,-1,-6.3*,21,1,0.0069,0.0051,0.028*,?,0.013*,0.011
C/C(=N\N=C(/N)SC1CC(=O)N(c2ccccc2)C1=O)c1cccs1 (stereo not drawn),-8,-37,-0.13,22,5,.,.,.,.,.,.
Cc1ccc(S(=O)(=O)N2CC(O)CC2C(=O)OCC(=O)c2ccccc2Cl)cc1C (stereo not drawn),4,-7,-4.1*,-5,1,?,0.0044,0.035,0.0039,0.015*,0.011
